# ARNT-TACC3 inh – ARNT/TACC3 interaction disruption. AlphaScreen His-ARNT PAS-B/GST-TACC3 binding, luminescence; TACC3 fragment carries E629A point mutation. Q9Y6A5. actives 0.66% (n = 390,000). AID 623870. inhibition, % at 9.99 µM;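 active = mean inhibition of replicates at least 50% and at least half of replicates each reaching 50%; inconclusive = half or more replicates reach 50% but mean below 50%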
# AI-2 QS mod – modulates the Vibrio harveyi AI-2 quorum sensing system; Vibrio harveyi JMH597 AI-2 luminescence/OD600 ratio, 9 h; hits give low values; strain lacks LuxN and CqsS sensors; 0 = neutral-control median; activity change, % at 7.5 µM; actives 0.4% (n = 300,000); AID 2094; in the data active = activity change below about -75%, passing the limit was not always enough; inconclusive = no clear call, values can overlap the other calls;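 also: luminescence divided by OD600 gain over 9 h not by final OD600 alone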
# CAL PDZ FP-1 – blocks peptide binding to human CAL PDZ domain | actives 0.02% (n = 330,000) | purified CAL PDZ, TMR-peptide fluorescence polarization, 1 h | Q9HD26 | inhibition, % at 20 µM;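 active = highest replicate inhibition of at least 40%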
#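 Material: tagged CAL PDZ protein CerCALP, purified; buffer or medium: sodium phosphate/NaCl buffer pH 7.4 with TCEP, IgG, Thesit; also added: fluorescent TMR peptide probe; schedule: 1 h incubation at room temperature before polarization reading; technique: fluorescence polarization from S- and P-plane intensities, G-factor corrected; control set: unlabelled peptide and DMSO controls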
# Rce1 inhib – inhibitors of yeast Ras-converting enzyme; Q03530; yeast membranes, quenched prenylated peptide cleavage fluorescence; calls only; actives 0.27% (n = 290,000); AID 2563;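 active = fall in fluorescence gain of 50% or more versus controls, with final raw signal at or below 3038400; inconclusive = same 50% fall but final raw signal above 3038400; inactive = fall in fluorescence gain under 50%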
# Target sequence (Q03530 whole entry, looked up): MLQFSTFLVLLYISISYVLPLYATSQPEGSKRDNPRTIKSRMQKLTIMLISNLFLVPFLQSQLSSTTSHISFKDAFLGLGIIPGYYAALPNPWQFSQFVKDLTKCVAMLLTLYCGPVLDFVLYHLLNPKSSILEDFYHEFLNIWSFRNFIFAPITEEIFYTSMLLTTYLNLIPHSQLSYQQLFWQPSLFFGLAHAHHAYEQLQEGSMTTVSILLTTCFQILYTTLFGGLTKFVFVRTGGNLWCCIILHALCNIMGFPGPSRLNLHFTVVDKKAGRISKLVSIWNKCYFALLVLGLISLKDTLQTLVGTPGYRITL
# CAL PDZ FP-2 – CAL PDZ (human) peptide binding inhibition | Q9HD26 | purified CAL PDZ, TMR-peptide fluorescence polarization, 1 h | inhibition, % at 24.9 µM | actives 0.92% (n = 300,000) | AID 602252;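 active = mean inhibition of at least 30% with at least half of replicates also reaching 30%; inconclusive = no clear call, values can overlap the other calls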
# Hits are given with their value; – = inactive; ? = inconclusive; · = not tested or not shown; + = active, no number. Hits are enriched below; roughly 1.7% of the tested compounds scored in any of these assays.
SMILES,ARNT-TACC3 inh,AI-2 QS mod,CAL PDZ FP-1,Rce1 inhib,CAL PDZ FP-2
CC(=O)c1c(C)oc2ccc(N(C(=O)c3ccncc3)S(=O)(=O)c3ccccc3)cc12,–,–,–,–,–
Cc1cc(C)c(S(=O)(=O)Nc2ccc(OCC(=O)O)cc2)c(C)c1,·,–,–,–,42.8
CN1CCN(CC(=O)Nc2ccccc2[N+](=O)[O-])CC1,–,–,–,–,–
CCOc1ccc2nc(/N=C/c3c(C)[nH]n(-c4ccccc4)c3=O)sc2c1,27,–,–,–,–
Cc1cc(C(=O)OCC(=O)Nc2ccc(F)cc2)c(C)o1,·,-82,–,–,–
Cc1cccc(N2C(=O)CC(Sc3ccccc3C(=O)O)C2=O)c1 (centres undefined),–,–,–,–,–
CC(=O)C1CCCN(C(=O)c2ccc3oc(CCc4ccccc4)nc3c2)C1 (centres undefined),–,–,–,–,47
Cc1ccc(-n2ccnc2SCC(=O)c2c(N)n(C3CC3)c(=O)[nH]c2=O)cc1C,–,·,–,·,·
CC(C)(C)NC(=O)Cn1c(Cl)nc2ccccc21,–,–,–,–,69
O=C(COC(=O)COc1ccc(Br)cc1)NCC1CCCO1 (centres undefined),–,·,–,·,91
O=C(NN=Cc1ccccc1O)C(O)c1ccccc1 (centres undefined),43.4,·,–,·,–
O=C(COc1ccc(S(=O)(=O)Nc2ccc(Cl)cc2)cc1)N1CCOCC1,–,–,–,–,100
COc1cccc(C=NNC(=O)c2ccncc2)c1O,68.9,·,–,·,·
CCOC(=O)c1c(NC(=O)CSc2ncccn2)sc2c1CC(C)(C)NC2(C)C,–,–,–,–,–
C[C@H]1CN([C@@H](C)CO)S(=O)(=O)c2ccc(-c3ccccc3)cc2O[C@@H]1CN(C)C(=O)c1ccc2c(c1)OCO2,–,·,·,·,·
CCc1nnc(NC(=O)c2ccc(S(=O)(=O)N(CCOC)CCOC)cc2)o1,46,–,–,–,–
O=C(NC1CCCC1)c1ncn[nH]1,22,–,–,–,–
CCOC(=O)c1c(NC(=O)COc2ccccc2F)sc2c1CC(C)(C)NC2(C)C,–,–,–,+,–
Cc1cc(C)n(-c2ccc(C(=O)OCC(=O)NCc3ccco3)cc2)n1,–,–,·,–,40
CC(C)c1ccc(CN2C(=O)c3ccccc3S2(=O)=O)cc1,–,–,–,–,–
CCCCN(CC)S(=O)(=O)N1CCC(C(=O)NCc2ccc(F)cc2)CC1,–,–,–,–,–
Cc1ccc(Cn2ncc3c(NN)ncnc32)cc1,66,–,–,–,–
CCn1c(COc2cccc3ccccc23)nnc1SCC(N)=O,–,–,–,–,52
O=C(c1ccccc1)c1nn(-c2ccc(Cl)cc2)cc1C(=O)c1cc2ccccc2oc1=O,–,–,–,–,–
O=C(COc1ccc2cc(Br)ccc2c1)N1CCOCC1,·,·,–,·,103
SMILES,ARNT-TACC3 inh,AI-2 QS mod,CAL PDZ FP-1,Rce1 inhib,CAL PDZ FP-2
COC(=O)c1ccc(Cn2cc([N+](=O)[O-])cn2)cc1,–,–,–,–,68
CC1(C)CSC(=S)N1S(=O)(=O)c1ccccc1,64,–,–,–,–
Cc1ccc(Cn2ncc3c(NCCN(C)C)ncnc32)cc1,–,–,–,–,–
C[C@H]1CN([C@@H](C)CO)C(=O)c2cccc(NS(=O)(=O)c3ccc(F)cc3)c2O[C@@H]1CN(C)C(=O)Nc1ccc2c(c1)OCO2,–,·,·,·,·
CC(=O)N1CCN(CC(=O)O)CC1,·,–,·,–,·
O=S(=O)(c1ccccc1)N1N=C(c2ccccc2)CC1c1ccccc1 (centres undefined),–,–,–,–,45
COc1ccc(C(CNC(=O)COc2ccc(C)c(C)c2)N2CCCCC2)cc1 (centres undefined),–,–,–,–,·
COc1cccc(/C=N/NC(=O)c2cc3c(OC)ccc(OC)c3[nH]2)c1O,·,–,–,–,–
O=C(NCc1ccco1)c1cccc(Nc2nc3ccc(Br)cc3[nH]2)c1,–,–,–,–,–
Cc1ccc(-n2c(=O)[nH]c3cc(C(=O)NC4CCN(Cc5ccccc5)CC4)ccc3c2=O)cc1,–,–,–,–,38.0
C/C=C/c1ccc([C@@H]2[C@@H](C#N)N(C(=O)Cc3ccccn3)[C@@H]2CO)cc1,46,·,·,·,·
Cc1ccc2c(c1)CC1(CN2C)C(=O)OC2(CCCCC2)OC1=O,–,–,–,–,78
O=C(Nc1nnc(C2CCCO2)s1)c1cccs1 (centres undefined),–,–,–,–,–
Cc1ccc(NC(=O)CCN2C(=O)C3CCCCC3C2=O)c(O)c1 (centres undefined),–,–,–,–,–
COc1ccc(NC(=O)COC(=O)C2=COCCO2)cc1OC,–,–,–,–,–
O=S(=O)(c1ccccc1)N(CC(O)COc1ccccc1)c1ccccc1 (centres undefined),–,–,–,–,57
O=C(CNC(=O)C1COc2ccccc2O1)N/N=C\c1cccc(O)c1 (centres undefined),–,–,–,–,–
Cc1noc(C)c1C(=O)OCC(=O)Nc1ccccc1SCC#N,–,·,–,·,–
Cc1noc(C)c1NC(=O)Nc1ccc2c(c1)C(=O)N([C@H](C)CO)C[C@H](C)[C@@H](CN(C)C(=O)Nc1ccc3c(c1)OCO3)O2,–,·,–,·,–
O=C(OCn1ncc(Br)c(Br)c1=O)c1ccccc1Cl,·,–,–,–,–
C=CCN=c1scc(-c2ccccc2)n1/N=C/c1ccccn1,47,–,–,–,–
COc1cc(C(=O)N=c2sccn2C)c([N+](=O)[O-])cc1OC,–,–,–,–,–
C=C(C)C(=O)Nc1cccnc1Oc1ccc(F)cc1,–,–,–,–,112
CNS(=O)(=O)c1cccc(C(=O)OCC(=O)c2ccc3c(c2)OCCO3)c1,–,·,–,·,45.2
Nc1nc(N2CCN(C(=O)c3ccco3)CC2)nc2ccccc12,–,–,–,+,·
O=C(N/N=C/c1ccccn1)c1ccco1,45,–,–,–,–
CCCCn1c(-c2ccco2)n[nH]c1=S,–,–,–,–,–
COc1ccc(NS(=O)(=O)c2c(C)cc(C)cc2C)cc1,–,–,–,+,–
O=C1C2CCCN2C(c2ccccc2)N1c1nccs1 (centres undefined),–,–,–,–,–
COc1ccc(NC(=O)N(C)C[C@@H]2Oc3ccc(NS(=O)(=O)c4cn(C)cn4)cc3C(=O)N([C@H](C)CO)C[C@H]2C)cc1,+,·,·,·,·

# Source: PubChem
